From ChEMBL document CHEMBL1139476, “Radioiodinated flavones for in vivo imaging of beta-amyloid plaques in the brain” (J Med Chem, 2005)

Experiments:
Stomach [1] = assay: Biodistribution per organ in ddY mouse stomach at 2 uCi, iv after 2 mins; type: ADME, organism-based; settings: in vivo
In short: (§1)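 Normal mice injected intravenously with the 125I-labelled flavone; killed at each time point, stomach removed and counted in a γ counter. Value given as % injected dose per whole organ; mean (SD) of three to five animals per interval.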

Blood [2] = assay: Biodistribution in ddY mouse blood at 2 uCi, iv after 60 mins; type: ADME, organism-based; settings: in vivo, 1 h
In short: (§2)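 Normal mice given the 125I-labelled flavone intravenously; killed at each time point postinjection, organs removed, weighed and counted in a γ counter. Radioactivity expressed as % injected dose per gram tissue; mean (SD) of three to five animals per interval.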

Brain [3] = assay: Biodistribution in ddY mouse brain at 2 uCi, iv after 10 mins; type: ADME, organism-based; settings: in vivo; in short: as §2
Blood [4] = assay: Biodistribution in ddY mouse blood at 2 uCi, iv after 10 mins; type: ADME, organism-based; settings: in vivo; in short: as §2
Kidney [5] = assay: Biodistribution in ddY mouse kidney at 2 uCi, iv after 60 mins; type: ADME, organism-based; settings: in vivo, 1 h; in short: as §2
Intestine [6] = assay: Biodistribution in ddY mouse intestine at 2 uCi, iv after 60 mins; type: ADME, organism-based; settings: in vivo, 1 h; in short: as §2
Stomach [7] = assay: Biodistribution per organ in ddY mouse stomach at 2 uCi, iv after 30 mins; type: ADME, organism-based; settings: in vivo, 0.5 h; in short: as §1
Spleen [8] = assay: Biodistribution in ddY mouse spleen at 2 uCi, iv after 2 mins; type: ADME, organism-based; settings: in vivo; in short: as §2
Blood [9] = assay: Biodistribution in ddY mouse blood at 2 uCi, iv after 2 mins; type: ADME, organism-based; settings: in vivo; in short: as §2
Stomach [10] = assay: Biodistribution per organ in ddY mouse stomach at 2 uCi, iv after 10 mins; type: ADME, organism-based; settings: in vivo; in short: as §1
Spleen [11] = assay: Biodistribution in ddY mouse spleen at 2 uCi, iv after 30 mins; type: ADME, organism-based; settings: in vivo, 0.5 h; in short: as §2
Spleen [12] = assay: Biodistribution in ddY mouse spleen at 2 uCi, iv after 60 mins; type: ADME, organism-based; settings: in vivo, 1 h; in short: as §2
Liver [13] = assay: Biodistribution in ddY mouse liver at 2 uCi, iv after 10 mins; type: ADME, organism-based; settings: in vivo; in short: as §2
Intestine [14] = assay: Biodistribution in ddY mouse intestine at 2 uCi, iv after 10 mins; type: ADME, organism-based; settings: in vivo; in short: as §2
Heart [15] = assay: Biodistribution in ddY mouse heart at 2 uCi, iv after 30 mins; type: ADME, organism-based; settings: in vivo, 0.5 h; in short: as §2
Intestine [16] = assay: Biodistribution in ddY mouse intestine at 2 uCi, iv after 2 mins; type: ADME, organism-based; settings: in vivo; in short: as §2
Spleen [17] = assay: Biodistribution in ddY mouse spleen at 2 uCi, iv after 10 mins; type: ADME, organism-based; settings: in vivo; in short: as §2
Brain [18] = assay: Biodistribution in ddY mouse brain at 2 uCi, iv after 60 mins; type: ADME, organism-based; settings: in vivo, 1 h; in short: as §2
Stomach [19] = assay: Biodistribution per organ in ddY mouse stomach at 2 uCi, iv after 60 mins; type: ADME, organism-based; settings: in vivo, 1 h; in short: as §1
Liver [20] = assay: Biodistribution in ddY mouse liver at 2 uCi, iv after 60 mins; type: ADME, organism-based; settings: in vivo, 1 h; in short: as §2
[21] = Partition coefficient, log P at pH 7.4; type: physicochemical; settings: octanol/water
In short: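 Radioiodinated tracer shaken 3 min at room temperature in 1-octanol and 0.1 M phosphate buffer pH 7.4, centrifuged 5 min. Equal aliquots of each layer counted; ratio of octanol to buffer counts, with octanol layer repartitioned until values were consistent. Triplicate, repeated three times; mean (SD) of three experiments.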

Kidney [22] = assay: Biodistribution in ddY mouse kidney at 2 uCi, iv after 10 mins; type: ADME, organism-based; settings: in vivo; in short: as §2
Brain [23] = assay: Biodistribution in ddY mouse brain at 2 uCi, iv after 30 mins; type: ADME, organism-based; settings: in vivo, 0.5 h; in short: as §2
Liver [24] = assay: Biodistribution in ddY mouse liver at 2 uCi, iv after 2 mins; type: ADME, organism-based; settings: in vivo; in short: as §2
Blood [25] = assay: Biodistribution in ddY mouse blood at 2 uCi, iv after 30 mins; type: ADME, organism-based; settings: in vivo, 0.5 h; in short: as §2
Heart [26] = assay: Biodistribution in ddY mouse heart at 2 uCi, iv after 60 mins; type: ADME, organism-based; settings: in vivo, 1 h; in short: as §2
Heart [27] = assay: Biodistribution in ddY mouse heart at 2 uCi, iv after 10 mins; type: ADME, organism-based; settings: in vivo; in short: as §2
Liver [28] = assay: Biodistribution in ddY mouse liver at 2 uCi, iv after 30 mins; type: ADME, organism-based; settings: in vivo, 0.5 h; in short: as §2
Kidney [29] = assay: Biodistribution in ddY mouse kidney at 2 uCi, iv after 30 mins; type: ADME, organism-based; settings: in vivo, 0.5 h; in short: as §2
Kidney [30] = assay: Biodistribution in ddY mouse kidney at 2 uCi, iv after 2 mins; type: ADME, organism-based; settings: in vivo; in short: as §2
Intestine [31] = assay: Biodistribution in ddY mouse intestine at 2 uCi, iv after 30 mins; type: ADME, organism-based; settings: in vivo, 0.5 h; in short: as §2
Heart [32] = assay: Biodistribution in ddY mouse heart at 2 uCi, iv after 2 mins; type: ADME, organism-based; settings: in vivo; in short: as §2
Brain [33] = assay: Biodistribution in ddY mouse brain at 2 uCi, iv after 2 mins; type: ADME, organism-based; settings: in vivo; in short: as §2
[34] = molecular target: T1, Amyloid-beta precursor protein (Homo sapiens, UniProt P05067); assay: Displacement of [125I]6-iodo-4'-dimethyaminofl avone from beta amyloid (1-40) protein aggregates
[35] = molecular target: T1, Amyloid-beta precursor protein; assay: Displacement of [125I]6-iodo-4'-dimethyaminofl avone from beta amyloid (1-42) protein aggregates

T1 sequence (P05067 whole entry): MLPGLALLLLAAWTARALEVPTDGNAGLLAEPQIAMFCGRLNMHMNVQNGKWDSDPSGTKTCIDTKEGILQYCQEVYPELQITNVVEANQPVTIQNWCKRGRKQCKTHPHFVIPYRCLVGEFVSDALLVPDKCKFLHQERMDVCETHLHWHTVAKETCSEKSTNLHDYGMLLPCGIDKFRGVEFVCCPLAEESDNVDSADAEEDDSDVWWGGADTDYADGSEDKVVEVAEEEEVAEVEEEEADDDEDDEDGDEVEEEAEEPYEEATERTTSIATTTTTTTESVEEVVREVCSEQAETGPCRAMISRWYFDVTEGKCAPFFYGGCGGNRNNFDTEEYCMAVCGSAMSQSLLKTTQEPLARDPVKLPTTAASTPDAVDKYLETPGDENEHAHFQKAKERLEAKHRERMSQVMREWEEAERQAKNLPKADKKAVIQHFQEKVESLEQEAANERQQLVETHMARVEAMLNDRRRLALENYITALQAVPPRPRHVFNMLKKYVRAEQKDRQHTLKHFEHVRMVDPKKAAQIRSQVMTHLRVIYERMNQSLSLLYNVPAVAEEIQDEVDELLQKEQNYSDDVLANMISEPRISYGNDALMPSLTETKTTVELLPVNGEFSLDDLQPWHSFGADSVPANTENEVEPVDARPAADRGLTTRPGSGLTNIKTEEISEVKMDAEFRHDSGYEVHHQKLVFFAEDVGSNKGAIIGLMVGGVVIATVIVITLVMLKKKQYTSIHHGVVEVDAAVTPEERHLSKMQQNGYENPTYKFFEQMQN

| SMILES | Drug uptake (Stomach [1]) [% ID/organ] | Drug uptake (Blood [2]) [% ID/g] | Drug uptake (Brain [3]) [% ID/g] | Drug uptake (Blood [4]) [% ID/g] | Drug uptake (Kidney [5]) [% ID/g] | Drug uptake (Intestine [6]) [% ID/g] | Drug uptake (Stomach [7]) [% ID/organ] | Drug uptake (Spleen [8]) [% ID/g] | Drug uptake (Blood [9]) [% ID/g] | Drug uptake (Stomach [10]) [% ID/organ] | Drug uptake (Spleen [11]) [% ID/g] | Drug uptake (Spleen [12]) [% ID/g] | Drug uptake (Liver [13]) [% ID/g] | Drug uptake (Intestine [14]) [% ID/g] | Drug uptake (Heart [15]) [% ID/g] | Drug uptake (Intestine [16]) [% ID/g] | Drug uptake (Spleen [17]) [% ID/g] | Drug uptake (Brain [18]) [% ID/g] | Drug uptake (Stomach [19]) [% ID/organ] | Drug uptake (Liver [20]) [% ID/g] | also measured |
| --- | --- | --- | --- | --- | --- | --- | --- | --- | --- | --- | --- | --- | --- | --- | --- | --- | --- | --- | --- | --- | --- |
| CNc1ccc(-c2cc(=O)c3cc([125I])ccc3o2)cc1 | 0.78 | 1.5 | 3.68 | 1.39 | 3.05 | 21.48 | 1.44 | 2.57 | 1.89 | 0.87 | 1.76 | 1.52 | 25.28 | 7.91 | 1.67 | 3.1 | 2.31 | 1.19 | 1.8 | 15.14 | logD [21]: 2.15; Drug uptake (Kidney [22]): 5.21 % ID/g; Drug uptake (Brain [23]): 1.84 % ID/g; Drug uptake (Liver [24]): 16.28 % ID/g; Drug uptake (Blood [25]): 1.34 % ID/g; Drug uptake (Heart [26]): 1.28 % ID/g; Drug uptake (Heart [27]): 2.66 % ID/g; Drug uptake (Liver [28]): 18.61 % ID/g; Drug uptake (Kidney [29]): 3.85 % ID/g; Drug uptake (Kidney [30]): 8.13 % ID/g; Drug uptake (Intestine [31]): 12.84 % ID/g; Drug uptake (Heart [32]): 4.87 % ID/g; Drug uptake (Brain [33]): 4.12 % ID/g |
| O=c1cc(-c2ccc(O)cc2)oc2ccc([125I])cc12 | 0.89 | 0.2 | 1.9 | 1.58 | 1.66 | 27.28 | 1.56 | 3.92 | 2.77 | 0.59 | 0.56 | 0.17 | 8.24 | 11.26 | 0.53 | 3.12 | 1.55 | 0.08 | 0.81 | 4.78 | logD [21]: 1.92; Drug uptake (Kidney [22]): 15.11 % ID/g; Drug uptake (Brain [23]): 0.52 % ID/g; Drug uptake (Liver [24]): 9.77 % ID/g; Drug uptake (Blood [25]): 0.66 % ID/g; Drug uptake (Heart [26]): 0.12 % ID/g; Drug uptake (Heart [27]): 1.6 % ID/g; Drug uptake (Liver [28]): 6.8 % ID/g; Drug uptake (Kidney [29]): 6.45 % ID/g; Drug uptake (Kidney [30]): 14.79 % ID/g; Drug uptake (Intestine [31]): 22.01 % ID/g; Drug uptake (Heart [32]): 5.51 % ID/g; Drug uptake (Brain [33]): 3.31 % ID/g |
| CN(C)c1ccc(-c2cc(=O)c3cc([125I])ccc3o2)cc1 | 0.73 | 1.15 | 3.61 | 1.07 | 2.32 | 18.64 | 1.17 | 2.72 | 1.87 | 0.63 | 1.58 | 1.18 | 21.85 | 6.56 | 1.69 | 2.24 | 1.92 | 0.99 | 1.06 | 12.4 | logD [21]: 2.69; Drug uptake (Kidney [22]): 4.31 % ID/g; Drug uptake (Brain [23]): 1.89 % ID/g; Drug uptake (Liver [24]): 15.41 % ID/g; Drug uptake (Blood [25]): 1.2 % ID/g; Drug uptake (Heart [26]): 1.07 % ID/g; Drug uptake (Heart [27]): 2.47 % ID/g; Drug uptake (Liver [28]): 15.71 % ID/g; Drug uptake (Kidney [29]): 3.4 % ID/g; Drug uptake (Kidney [30]): 8.33 % ID/g; Drug uptake (Intestine [31]): 12.97 % ID/g; Drug uptake (Heart [32]): 5.63 % ID/g; Drug uptake (Brain [33]): 3.22 % ID/g |
| Nc1c(/N=N/c2ccc(-c3ccc(/N=N/c4cc(S(=O)(=O)O)c5ccccc5c4N)cc3)cc2)cc(S(=O)(=O)O)c2ccccc12 [CONGO RED] | – | – | – | – | – | – | – | – | – | – | – | – | – | – | – | – | – | – | – | – | Ki [34]: > 1000 nM; Ki [35]: > 1000 nM |
| COc1ccc(-c2cc(=O)c3cc([125I])ccc3o2)cc1 | 0.68 | 0.23 | 2.36 | 1.19 | 1.46 | 30.05 | 0.55 | 2.7 | 1.87 | 0.45 | 0.55 | 3.67 | 9.01 | 14.39 | 0.84 | 3.52 | 1.38 | 0.17 | 0.31 | 1.88 | logD [21]: 2.41; Drug uptake (Kidney [22]): 6.3 % ID/g; Drug uptake (Brain [23]): 0.51 % ID/g; Drug uptake (Liver [24]): 8.96 % ID/g; Drug uptake (Blood [25]): 0.4 % ID/g; Drug uptake (Heart [26]): 0.47 % ID/g; Drug uptake (Heart [27]): 2.25 % ID/g; Drug uptake (Liver [28]): 3.75 % ID/g; Drug uptake (Kidney [29]): 4.51 % ID/g; Drug uptake (Kidney [30]): 7.99 % ID/g; Drug uptake (Intestine [31]): 22.51 % ID/g; Drug uptake (Heart [32]): 4.98 % ID/g; Drug uptake (Brain [33]): 4 % ID/g |
